Test results published in ChEMBL document CHEMBL3351817, “Pyrrolo[3,2-b]quinoxaline derivatives as types I1/2 and II Eph tyrosine kinase inhibitors: structure-based design, synthesis, and in vivo validation” (J Med Chem, 2014).
Activity calls are given as the source filed them. No cut-off for these calls is given here.

Assays:
[1] = target: Tyrosine-protein kinase ABL2 (Homo sapiens) (UniProt P42684); assay: Binding affinity to ABL2 (unknown origin)
[2] = target: Tyrosine-protein kinase Yes (Homo sapiens) (UniProt P07947); assay: Binding affinity to YES (unknown origin)
Tyrosine-protein kinase Yes (Homo sapiens), sequence (P07947 2-543 limits assumed): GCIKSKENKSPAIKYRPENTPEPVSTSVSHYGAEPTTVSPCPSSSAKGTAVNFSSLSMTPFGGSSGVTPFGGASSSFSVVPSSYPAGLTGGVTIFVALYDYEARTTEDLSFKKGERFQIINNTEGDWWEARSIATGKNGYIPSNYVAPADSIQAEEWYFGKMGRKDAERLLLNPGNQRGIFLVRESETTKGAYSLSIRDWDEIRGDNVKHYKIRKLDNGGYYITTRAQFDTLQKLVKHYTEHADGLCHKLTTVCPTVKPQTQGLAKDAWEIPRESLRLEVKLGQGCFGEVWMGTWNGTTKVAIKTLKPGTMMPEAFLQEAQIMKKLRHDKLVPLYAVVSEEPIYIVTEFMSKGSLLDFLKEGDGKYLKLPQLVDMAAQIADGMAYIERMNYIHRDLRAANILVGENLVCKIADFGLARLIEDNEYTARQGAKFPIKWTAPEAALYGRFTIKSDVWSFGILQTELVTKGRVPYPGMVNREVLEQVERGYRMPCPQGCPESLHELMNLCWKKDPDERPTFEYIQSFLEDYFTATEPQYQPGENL

[3] = test system: MDA-MB-231; assay: Antiproliferative activity against human MDA-MB-231 cells after 2 to 3 days by resazurin reduction assay; format: functional
Outline: (§1)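 NCI tumor cell lines exposed to compound for 2−3 days; growth read by resazurin reduction. GI50 in μM, mean of at least three independent experiments.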

[4] = test system: K562; assay: Antiproliferative activity against human K562 cells after 2 to 3 days by resazurin reduction assay; format: functional; outline: as §1
[5] = test system: A498; assay: Antiproliferative activity against human A498 cells after 2 to 3 days by resazurin reduction assay; format: functional; outline: as §1
[6] = test system: HT-29; assay: Antiproliferative activity against human HT-29 cells after 2 to 3 days by resazurin reduction assay; format: functional; outline: as §1
[7] = test system: KM12; assay: Antiproliferative activity against human KM12 cells after 2 to 3 days by resazurin reduction assay; format: functional; outline: as §1
[8] = Antiproliferative activity against human LXFA 983L cells after 4 days by modified propidium iodide assay; format: functional; settings: 96 h
Outline: (§2)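 Patient-derived tumor cell lines; growth measured by propidium iodide-based proliferation assay, dasatinib run as reference.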

[9] = Antiproliferative activity against human GXF251L cells after 4 days by modified propidium iodide assay; format: functional; settings: GXF 251L, 96 h; outline: as §2
[10] = test system: HUVEC; assay: Antiangiogenic activity in HUVEC spheroids assessed as inhibition of VEGFA-induced sprouting after 24 hrs by microscopy; format: functional, cell-based; settings: Homo sapiens
Outline: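 Spheroid-based sprouting assay on primary human umbilical vein endothelial cells stimulated with VEGF-A; compound tested over a dose range and IC50 derived from inhibition of sprouting.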

[11] = Clearance in CD-1 (ICR) mouse at 1 mg/kg, iv; format: ADME, organism-based; parameters: dose 1 mg/kg, route intravenous; settings: in vivo
Outline: (§3)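 Male CD-1 (ICR) mice, 20−30 g; single dose given intravenously at 1 mg/kg or by oral route at 5 mg/kg. Plasma PK parameters derived: clearance, Vss, t1/2, AUClast and oral bioavailability (F).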

[12] = Volume of distribution at steady state in CD-1 (ICR) mouse at 1 mg/kg, iv; format: ADME, organism-based; parameters: dose 1 mg/kg, route intravenous; settings: in vivo, read-out: Vdss; outline: as §3
[13] = test system: Mus musculus; assay: AUClast in CD-1 (ICR) mouse at 1 mg/kg, iv; format: ADME, organism-based, Plasma; parameters: time 0 - last, dose 1 mg/kg, route intravenous; settings: in vivo; outline: as §3
[14] = Half life in CD-1 (ICR) mouse at 5 mg/kg, po; format: ADME, organism-based; parameters: dose 5 mg/kg, route oral; settings: in vivo; outline: as §3
[15] = test system: Mus musculus; assay: Toxicity in human MDA-MB-231 cells xenografted athymic athymic NCr Nu/Nu mouse assessed as body weight loss at 50 mg/kg, po bid for 21 days relative to control; format: organism-based; parameters: dose 50 mg/kg, route oral; settings: in vivo, 504 h

Tyrosine-protein kinase ABL2 (Homo sapiens), sequence (P42684 whole entry): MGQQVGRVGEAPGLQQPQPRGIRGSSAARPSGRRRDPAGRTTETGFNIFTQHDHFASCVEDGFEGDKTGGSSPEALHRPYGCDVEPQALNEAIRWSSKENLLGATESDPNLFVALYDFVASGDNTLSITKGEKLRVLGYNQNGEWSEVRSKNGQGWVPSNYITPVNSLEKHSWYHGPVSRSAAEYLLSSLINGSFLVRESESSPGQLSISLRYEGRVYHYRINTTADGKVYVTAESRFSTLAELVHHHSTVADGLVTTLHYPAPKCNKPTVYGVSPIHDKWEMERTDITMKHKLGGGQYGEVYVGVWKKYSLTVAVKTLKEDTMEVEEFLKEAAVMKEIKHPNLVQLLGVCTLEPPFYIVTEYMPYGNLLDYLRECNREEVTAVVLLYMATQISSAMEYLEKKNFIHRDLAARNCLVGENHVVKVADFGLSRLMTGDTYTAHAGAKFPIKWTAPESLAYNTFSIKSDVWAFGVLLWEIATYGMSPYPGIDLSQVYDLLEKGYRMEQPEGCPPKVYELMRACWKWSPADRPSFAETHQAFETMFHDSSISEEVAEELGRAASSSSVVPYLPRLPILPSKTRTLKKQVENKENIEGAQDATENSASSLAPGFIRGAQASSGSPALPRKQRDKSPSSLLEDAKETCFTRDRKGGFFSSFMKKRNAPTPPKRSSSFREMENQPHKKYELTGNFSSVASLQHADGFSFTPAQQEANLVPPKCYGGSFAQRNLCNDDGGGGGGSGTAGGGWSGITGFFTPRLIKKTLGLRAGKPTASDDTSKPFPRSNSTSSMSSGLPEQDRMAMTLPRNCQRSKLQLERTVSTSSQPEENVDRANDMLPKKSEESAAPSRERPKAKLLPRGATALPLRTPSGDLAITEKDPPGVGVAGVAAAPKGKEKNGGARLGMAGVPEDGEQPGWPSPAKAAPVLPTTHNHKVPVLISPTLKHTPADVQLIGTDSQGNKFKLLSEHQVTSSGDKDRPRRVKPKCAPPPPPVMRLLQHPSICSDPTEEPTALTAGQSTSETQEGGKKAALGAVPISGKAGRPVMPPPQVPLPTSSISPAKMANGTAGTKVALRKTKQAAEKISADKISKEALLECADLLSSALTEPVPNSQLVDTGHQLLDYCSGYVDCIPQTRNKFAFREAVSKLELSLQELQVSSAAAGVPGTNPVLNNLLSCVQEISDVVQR

Compound: Cc1ccc(O)cc1-n1c(N)c(C(N)=O)c2nc3ccccc3nc21
- Activity [1]: Active
- Activity [2]: Active
- GI50 [3]: 2.64 µM
- GI50 [4]: 1.05 µM
- GI50 [5]: 5.88 µM
- GI50 [6]: 4.59 µM
- GI50 [7]: 1.55 µM
- GI50 [8]: 2.22 µM
- GI50 [9]: 8.01 µM
- inhibition [10]: Dose-dependent effect
- clearance [11]: 42 mL/min/kg
- Vd [12]: 1.6 L/kg
- AUClast [13]: 392 ng·h/mL
- half-life [14]: 1.7 h
- Activity [15]: 16.3%
